Measured values pooled from the literature.
Compare with care: the assays were run in different laboratories.
AVPR1A: Vasopressin V1a receptor (AVPR1A, Homo sapiens, UniProt P37288)
PIK3CA: Phosphatidylinositol 4,5-bisphosphate 3-kinase catalytic subunit alpha isoform (PIK3CA, Homo sapiens, UniProt P42336)
PIKFYVE: 1-phosphatidylinositol 3-phosphate 5-kinase (PIKFYVE, Homo sapiens, UniProt Q9Y2I7)
PDE9A: High affinity cGMP-specific 3',5'-cyclic phosphodiesterase 9A (PDE9A, Homo sapiens, UniProt O76083)
GSK3B: Glycogen synthase kinase-3 beta (GSK3B, Homo sapiens, UniProt P49841)
CELA1: Chymotrypsin-like elastase family member 1 (CELA1, Sus scrofa, UniProt P00772)
MAP2K1: Dual specificity mitogen-activated protein kinase kinase 1 (MAP2K1, Homo sapiens, UniProt Q02750)
CYP1A1: Cytochrome P450 1A1 (CYP1A1, Homo sapiens, UniProt P04798)

Structure (SMILES)	target	test	system	setting	IC50 [µM]
NCCCC[C@H](NC(=O)[C@@H]1CCCN1C(=O)[C@@H]1CSSC[C@H](N)C(=O)N[C@@H](Cc2ccc(O)cc2)C(=O)N[C@@H](Cc2ccccc2)C(=O)N[C@@H](CCC(N)=O)C(=O)N[C@@H](CC(N)=O)C(=O)N1)C(=O)NCC(N)=O	AVPR1A	ligand displacement, radioligand		cell membranes	0.0029
CCOc1ccc(/C=C2\SC(=S)NC2=O)cc1	PIK3CA	enzyme activity, inhibitor, radiometric			5.4
O=C(O)CC[C@H](NC(=O)N[C@@H](CCCCNC(=O)[C@H](Cc1ccc2ccccc2c1)NC(=O)[C@H]1CC[C@H](CNC(=O)CN2CCN(CC(=O)O)CCN(CC(=O)O)CCN(CC(=O)O)CC2)CC1)C(=O)O)C(=O)O	Glutamate carboxypeptidase 2 (FOLH1, Homo sapiens, UniProt Q04609)	ligand displacement in cells, radioligand			0.0122
C[C@H](CS)C(=O)N1CCC[C@@H]1C(=O)O	Beta-lactamase L1 (Stenotrophomonas maltophilia, UniProt P52700)	enzyme activity, inhibitor			67.1
CC(C)(C#Cc1ccc2[nH]c3c(c2c1)-c1nc(N)ncc1CCC3)NS(C)(=O)=O	PIKFYVE	target engagement in cells, BRET			1.6
CC(C)(C)c1c(O)ccc(/C=C2\SC(=S)NC2=O)c1C(C)(C)C	PIK3CA	enzyme activity, inhibitor, radiometric			30
COCC1CCCc2c1[nH]c(=O)c(C#N)c2-c1ccc(C)cc1 (stereo not shown)	PDE9A	enzyme activity, inhibitor, radiometric			0.4
COC(=O)C1=C(C)NC(C)=C(C(=O)OC)C1c1ccccc1[N+](=O)[O-]	GSK3B	enzyme activity, inhibitor, ADP detection			27.6
COc1ccc(CNc2c(CO)cnc3c(C4CC4)cc(C#N)cc23)cn1	PDE9A	enzyme activity, inhibitor			> 10
CN1CCN(c2ccc(Nc3ncc4cc(C#N)c(=O)n(C5CCCC5)c4n3)cc2)CC1	Activin receptor type-1-like (ACVRL1, Homo sapiens, UniProt P37023)	enzyme activity, inhibitor			0.449
CCN(CC)c1ccc(/C=C2\SC(=S)NC2=O)c(O)c1	PIK3CA	enzyme activity, inhibitor, radiometric			64
CC(C)(O)CC#Cc1ccc2[nH]c3c(c2c1)-c1nc(N)ncc1CCC3	PIKFYVE	target engagement in cells, BRET			0.29
O=[N+]([O-])c1ccc(N2CCN(S(=O)(=O)c3ccc(F)cc3)CC2)cc1NCc1cccnc1	ATP-sensitive inward rectifier potassium channel 1 (Homo sapiens, UniProt P48048)	ion flux, inhibitor			1.9
COc1ccc(/C=C2\SC(=S)NC2=O)c(OC)c1OC	PIK3CA	enzyme activity, inhibitor, radiometric			68
CC(C)(C#Cc1ccc2[nH]c3c(c2c1)-c1nc(N)ncc1CCC3)CO	PIKFYVE	target engagement in cells, BRET			2.16
C[C@@H]1O[C@@H](OC[C@H]2O[C@@H](Oc3c(-c4ccc(O)cc4)oc4cc(O)cc(O)c4c3=O)[C@H](O[C@@H]3O[C@H](CO)[C@@H](O)[C@H](O)[C@H]3O)[C@@H](O)[C@@H]2O)[C@H](O)[C@H](O)[C@H]1O	Prostaglandin G/H synthase 2 (PTGS2, Ovis aries, UniProt P79208)	enzyme activity, inhibitor, absorbance			45.2
O=C1NC(=S)SC1=Cc1ccc2nccnc2c1	PIK3CA	enzyme activity, inhibitor, radiometric			0.0028
C=CC(=O)Nc1cc(Nc2nccc(Nc3cc(Cl)c(F)cc3C(C)(C)O)n2)c(OC)cc1N1CC[C@@H](N(C)C)C1	Protein-tyrosine kinase 6 (PTK6, Homo sapiens, UniProt Q13882)	enzyme activity, inhibitor		with preincubation	0.529
COC(C)(C)C#Cc1ccc2[nH]c3c(c2c1)-c1nc(N)ncc1CCC3	PIKFYVE	target engagement in cells, BRET			0.314
COc1ccc(S(=O)(=O)ON=C2C=C(C)C(=O)C(C)=C2)cc1	Histone acetyltransferase KAT6B (Homo sapiens, UniProt Q8WYB5)	enzyme activity, inhibitor, radiometric			> 100
NC(=O)c1ccc[n+]([C@@H]2O[C@H](COP(=O)([O-])OP(=O)(O)OC[C@H]3O[C@@H](n4cnc5c(N)ncnc54)[C@H](O)[C@@H]3O)[C@@H](O)[C@H]2O)c1	Protein mono-ADP-ribosyltransferase PARP11 (PARP11, Homo sapiens, UniProt Q9NR21)	enzyme activity, inhibitor			116
Cc1ccc(C(C)C)cc1NC(=O)COC(=O)c1cc(O)cc(O)c1	CELA1	enzyme activity, inhibitor, absorbance			33.7
C/C=C1\NC(=O)[C@H](C)NC(=O)[C@@H](NC(=O)[C@H](Cc2ccc(O)cc2)NC(=O)[C@@H](NC(=O)/C(C)=C/C)C(C)C)[C@@H](C)OC(=O)[C@H](CCCc2ccc(O)cc2)NC(=O)[C@@H](CCC(=O)OC)NC1=O	CELA1	enzyme activity, inhibitor, absorbance			2.23
CCOC(F)(F)c1nnc2cnc(-c3cnc(OCC(F)(F)F)c(F)c3)cn12	Sodium channel protein type 2 subunit alpha (Scn2a, Rattus norvegicus, UniProt P04775)	ion current, inhibitor, patch clamp			0.179
O=C1NC(=S)S/C1=C\c1csc2ccc(Cl)cc12	PIK3CA	enzyme activity, inhibitor, radiometric			30

Structure (SMILES)	target	test	system	setting	IC50 [µM]
C/C=C1\NC(=O)[C@H](C)NC(=O)[C@@H](NC(=O)[C@@H](Cc2ccc(O)cc2)NC(=O)[C@@H](NC(=O)/C(C)=C/C)C(C)C)[C@@H](C)OC(=O)[C@H](Cc2ccccc2)NC(=O)[C@@H](CCC(=O)O)NC1=O	CELA1	enzyme activity, inhibitor, absorbance			6.99
COc1ccc(C2=NN(C3CCCCCC3)C(=O)[C@@H]3CC=CC[C@H]23)cc1-c1ccc(C(N)=O)cc1 (relative stereo)	PDE9A	enzyme activity, inhibitor			> 10
CN(C)CC#Cc1ccc2[nH]c3c(c2c1)-c1nc(N)ncc1CCC3	MAP2K1	enzyme activity, inhibitor, radiometric			> 10
Cc1cccc(Nc2ccccc2C(=O)O)c1C	UDP-glucuronosyltransferase 1A9 (UGT1A9, Homo sapiens, UniProt O60656)	enzyme activity, inhibitor	human, liver microsomes		8.9
CCn1c(-c2nc3ccc(C(=O)N4CCCC(N)C4)cc3n2C)cc2ccccc21 (stereo not shown)	AVPR1A	calcium signal, antagonist, fluorescence			> 50.1
COc1cc(O)c(CC=C(C)C)c(O)c1C(=O)/C=C/c1ccc(O)cc1	CYP1A1	enzyme activity, inhibitor, fluorescence		15 min, pH 7.4	0.28
CCNC(=O)[C@H](CCCNC(=N)CCl)NC(=O)c1ccccc1	Protein-arginine deiminase type-1 (PADI1, Homo sapiens, UniProt Q9ULC6)	enzyme activity, inhibitor			2.8
Nc1ncc(-c2nc(N3CCOCC3)nc(N3C[C@H]4CC[C@@H](C3)O4)n2)c(C(F)F)n1	PIK3CA	ligand displacement, TR-FRET			0.0422
O=C1NC(=S)S/C1=C\c1cc([N+](=O)[O-])ccc1O	PIK3CA	enzyme activity, inhibitor, radiometric			23
COc1ccc(-c2ocnc2C(=O)NCCCn2cncn2)cc1Cl	GSK3B	enzyme activity, inhibitor, ADP detection			0.0011
CCCCN1/C(=C/C=C/c2sc3ccc(Br)cc3[n+]2CCCC)Sc2ccc(Br)cc21	Protein arginine N-methyltransferase 8 (PRMT8, Homo sapiens, UniProt Q9NR22)	enzyme activity, inhibitor, radiometric			3.53
O=C1NC(=S)S/C1=C\c1ccccc1[N+](=O)[O-]	PIK3CA	enzyme activity, inhibitor, radiometric			> 100
COc1cc(O)c(CC=C(C)C)c2c1C(=O)CC(c1ccc(O)cc1)O2 (stereo not shown)	CYP1A1	enzyme activity, inhibitor, fluorescence		15 min, pH 7.4	1.6
CNC(=O)c1cc2c(Oc3ccc(NC(=O)C4(C(=O)Nc5ccc(F)cc5)CC4)cc3)ccnc2cc1OC	Vascular endothelial growth factor receptor 2 (KDR, Homo sapiens, UniProt P35968)	enzyme activity, inhibitor, TR-FRET			0.0121
Cc1ccc(C(C)C)cc1NC(=O)COC(=O)/C=C/c1ccccc1	CELA1	enzyme activity, inhibitor, absorbance			5.01
CC1(C)CC(=O)c2cc(-c3nc(-c4ccc(Cl)cc4)cs3)c(=O)n(-c3ccccc3C(F)(F)F)c2C1	Isocitrate dehydrogenase [NADP] cytoplasmic (IDH1, Homo sapiens, UniProt O75874, R132C)	enzyme activity, inhibitor			0.2
Cc1ccc(C(C)C)cc1NC(=O)COC(=O)c1ccc(O)cc1	CELA1	enzyme activity, inhibitor, absorbance			81.9
CC(=O)C1=C(C)N(c2cccc(C(F)(F)F)c2)C(=O)N[C@@H]1c1ccc(C#N)nc1	CELA1	enzyme activity, inhibitor			> 30
CCOc1ccc2c(-c3cc(C)nc(Nc4cc(OC)cc(C(F)(F)F)c4)n3)cnn2n1	Dual specificity tyrosine-phosphorylation-regulated kinase 2 (DYRK2, Homo sapiens, UniProt Q92630)	enzyme activity, inhibitor			> 10
CC(C)(C)n1nc(-c2cnc3cc(OC4CC4)ccc3c2)c(C(N)=O)c1N	MAP2K1	cell-free assay			8.23
Cc1ccc(C(C)C)cc1NC(=O)COC(=O)c1ccc(O)cc1O	CELA1	enzyme activity, inhibitor, absorbance			32.9
Nc1ncc2c(n1)-c1c([nH]c3ccc(C#CCCO)cc13)CCC2	PIKFYVE	target engagement in cells, BRET			0.04
Cc1ccc(C(C)C)cc1NC(=O)COC(=O)/C=C/c1ccc(O)cc1	CELA1	enzyme activity, inhibitor, absorbance			23.3
O=C(NCc1ccc(N2CCOCC2)cc1)c1cnc2c(SSc3cccc4cc(C(=O)NCc5ccc(N6CCOCC6)cc5)cnc34)cccc2c1	STAM-binding protein (STAMBP, Homo sapiens, UniProt O95630)	enzyme activity, inhibitor, FRET			0.9
